In ChEMBL document CHEMBL1157620, “1-(Aryl)-6-[alkoxyalkyl]-3-azabicyclo[3.1.0]hexanes and 6-(aryl)-6-[alkoxyalkyl]-3-azabicyclo[3.1.0]hexanes: a new series of potent and selective triple reuptake inhibitors” (J Med Chem, 2010):

Columns and labels:
[1] = biological target: T1, Sodium-dependent dopamine transporter (Homo sapiens, UniProt Q01959); experiment: Displacement of [3H]WIN-35428 from human recombinant DAT expressed in BacMam virus-transduced cells by scintillation proximity assay; assay type: cell-based
T1 sequence (Q01959 whole entry): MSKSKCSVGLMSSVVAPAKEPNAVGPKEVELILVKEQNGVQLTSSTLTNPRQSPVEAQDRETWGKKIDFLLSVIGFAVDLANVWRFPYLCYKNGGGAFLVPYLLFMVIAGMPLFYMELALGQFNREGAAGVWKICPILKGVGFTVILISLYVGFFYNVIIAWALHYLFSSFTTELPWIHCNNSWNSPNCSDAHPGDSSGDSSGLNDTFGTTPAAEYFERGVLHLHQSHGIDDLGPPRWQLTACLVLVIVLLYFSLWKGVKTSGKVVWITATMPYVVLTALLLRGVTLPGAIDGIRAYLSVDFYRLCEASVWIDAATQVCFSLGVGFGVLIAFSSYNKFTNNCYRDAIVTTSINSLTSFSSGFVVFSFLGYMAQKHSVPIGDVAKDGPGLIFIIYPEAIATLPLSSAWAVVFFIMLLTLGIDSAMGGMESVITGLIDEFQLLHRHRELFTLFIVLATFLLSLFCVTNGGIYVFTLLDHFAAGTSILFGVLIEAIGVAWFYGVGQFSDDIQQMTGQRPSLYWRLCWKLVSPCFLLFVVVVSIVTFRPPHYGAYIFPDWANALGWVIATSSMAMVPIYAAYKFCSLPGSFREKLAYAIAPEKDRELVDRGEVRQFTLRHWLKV

[2] = biological target: T2, Sodium-dependent noradrenaline transporter (Homo sapiens, UniProt P23975); experiment: Displacement of [3H]nisoxetine from human recombinant NET expressed in BacMam virus-transduced cells by scintillation proximity assay; assay type: cell-based
T2 sequence (P23975 whole entry): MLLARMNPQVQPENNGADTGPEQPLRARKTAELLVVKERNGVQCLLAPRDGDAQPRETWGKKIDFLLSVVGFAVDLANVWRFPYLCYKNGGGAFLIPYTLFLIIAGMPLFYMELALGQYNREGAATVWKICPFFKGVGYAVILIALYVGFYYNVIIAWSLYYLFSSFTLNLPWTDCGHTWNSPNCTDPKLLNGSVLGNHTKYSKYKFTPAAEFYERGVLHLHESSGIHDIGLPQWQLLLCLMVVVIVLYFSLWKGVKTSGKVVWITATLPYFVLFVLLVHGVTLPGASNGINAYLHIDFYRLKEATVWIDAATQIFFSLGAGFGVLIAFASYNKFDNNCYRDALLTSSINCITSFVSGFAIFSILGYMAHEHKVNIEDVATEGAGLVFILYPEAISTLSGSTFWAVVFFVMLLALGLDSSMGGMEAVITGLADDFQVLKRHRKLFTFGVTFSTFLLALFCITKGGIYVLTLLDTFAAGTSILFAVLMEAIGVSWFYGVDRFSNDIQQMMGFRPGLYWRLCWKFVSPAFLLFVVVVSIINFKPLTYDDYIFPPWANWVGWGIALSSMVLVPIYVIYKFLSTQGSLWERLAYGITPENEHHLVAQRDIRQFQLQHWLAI
Summary of the method: (§1)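 BacMam-transduced membranes in SPA format. SERT: 1 mg/mL beads, 6 μg/mL membranes, 3 nM [3H]citalopram. NET: 2 mg/mL beads, 40 μg/mL membranes, 10 nM [3H]nisoxetine. Incubated overnight at room temperature; pKi from pIC50 by Cheng-Prusoff.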

[3] = biological target: T3, Sodium-dependent serotonin transporter (Homo sapiens, UniProt P31645); experiment: Displacement of [3H]citalopram from human recombinant SERT expressed in BacMam virus-transduced cells by scintillation proximity assay; assay type: cell-based; summary of the method: as §1
T3 sequence (P31645 whole entry): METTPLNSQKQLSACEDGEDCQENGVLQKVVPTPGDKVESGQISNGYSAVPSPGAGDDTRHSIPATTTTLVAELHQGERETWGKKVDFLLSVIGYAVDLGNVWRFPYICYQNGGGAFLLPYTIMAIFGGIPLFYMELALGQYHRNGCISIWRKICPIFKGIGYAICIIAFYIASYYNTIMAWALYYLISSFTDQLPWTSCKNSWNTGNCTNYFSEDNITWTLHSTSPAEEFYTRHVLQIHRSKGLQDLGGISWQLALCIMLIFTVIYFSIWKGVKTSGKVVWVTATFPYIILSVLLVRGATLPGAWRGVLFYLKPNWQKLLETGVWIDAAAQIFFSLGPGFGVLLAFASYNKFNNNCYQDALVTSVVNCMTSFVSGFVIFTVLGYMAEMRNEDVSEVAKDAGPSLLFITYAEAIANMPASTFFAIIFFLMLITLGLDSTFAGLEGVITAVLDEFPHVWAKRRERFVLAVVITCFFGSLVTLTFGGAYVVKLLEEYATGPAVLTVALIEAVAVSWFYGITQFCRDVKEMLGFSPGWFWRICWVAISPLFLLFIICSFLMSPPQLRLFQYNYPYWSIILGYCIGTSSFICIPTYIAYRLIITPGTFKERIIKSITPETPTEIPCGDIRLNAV

[4] = biological target: Sodium-dependent serotonin transporter (Rattus norvegicus, UniProt P31652); experiment: Displacement of [3H]citalopram from rat cortex SERT by filtration binding assay
Summary of the method: (§2)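 Native brain tissue filtration binding, run as for the recombinant transporters. SERT on rat or mouse cortex (20 and 7 μg protein/well respectively). NET on rat hippocampus (40 μg/well). DAT on rat striatum (20 μg/well).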

[5] = biological target: T4, Cytochrome P450 1A2 (Homo sapiens, UniProt P05177); experiment: Inhibition of human CYP1A2 by fluorescence assay; assay type: ADME
T4 sequence (P05177 whole entry): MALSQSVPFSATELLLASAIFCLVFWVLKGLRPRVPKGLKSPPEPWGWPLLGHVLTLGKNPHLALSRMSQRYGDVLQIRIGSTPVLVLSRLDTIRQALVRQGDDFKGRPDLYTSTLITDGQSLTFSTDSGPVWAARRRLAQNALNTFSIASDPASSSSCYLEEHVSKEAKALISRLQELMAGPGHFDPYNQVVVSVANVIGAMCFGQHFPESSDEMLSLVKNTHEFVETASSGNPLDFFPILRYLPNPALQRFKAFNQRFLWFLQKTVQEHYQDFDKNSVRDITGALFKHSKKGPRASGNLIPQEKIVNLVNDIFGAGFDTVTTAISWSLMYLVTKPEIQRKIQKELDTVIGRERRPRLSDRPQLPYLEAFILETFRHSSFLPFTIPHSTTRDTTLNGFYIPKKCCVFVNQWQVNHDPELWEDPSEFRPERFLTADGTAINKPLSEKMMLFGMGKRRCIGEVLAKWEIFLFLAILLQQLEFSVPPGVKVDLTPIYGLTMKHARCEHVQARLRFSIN
Summary of the method: (§3)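 Recombinant human P450 bactosomes (0.1 mg/mL) in 50 mM phosphate, pH 7.4. Test compound at 0.1-10 μM, preincubated 10 min at 37 °C with fluorogenic substrate: ethoxyresorufin 0.5 μM (1A2), FCA 50 μM (2C9), BMC 10 μM (2C19), MMC 10 μM (2D6).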

[6] = biological target: Cytochrome P450 2C9 (Homo sapiens, UniProt P11712); experiment: Inhibition of human CYP2C9 by fluorescence assay; assay type: ADME; summary of the method: as §3
[7] = biological target: Cytochrome P450 2C19 (Homo sapiens, UniProt P33261); experiment: Inhibition of human CYP2C19 by fluorescence assay; assay type: ADME; summary of the method: as §3
[8] = biological target: Cytochrome P450 2D6 (Homo sapiens, UniProt P10635); experiment: Inhibition of human […] by fluorescence assay; assay type: ADME; summary of the method: as §3
[9] = biological target: Cytochrome P450 3A4 (Homo sapiens, UniProt P08684); experiment: Inhibition of human CYP3A4 by fluorescence assay
[10] = tested on: Liver microsomes; experiment: Intrinsic clearance in human liver microsomes assessed per gram of protein at 0.5 uM after 30 mins by HPLC-MS/MS analysis; assay type: ADME, Microsome; details: microsomes, 0.5 h, 0.5 µM
Summary of the method: (§4)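 Compound at 0.5 μM with rat or human liver microsomes (0.5 mg protein/mL), 50 mM phosphate, pH 7.4, 37 °C, started with NADPH. Sampled at 0-30 min, acetonitrile quench, HPLC-MS/MS. CLi from first-order elimination constant, scaled assuming 52.5 mg microsomal protein/g.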

[11] = tested on: Liver microsomes; experiment: Intrinsic clearance in rat liver microsomes assessed per gram of protein at 0.5 uM after 30 mins by HPLC-MS/MS analysis; assay type: ADME, Microsome; details: microsomes, 0.5 h, 0.5 µM; summary of the method: as §4
[12] = Blood clearance in rat; assay type: ADME, organism-based
[13] = Half life in rat; assay type: ADME, organism-based; details: in vivo
[14] = Volume of distribution in rat; assay type: ADME, organism-based; details: in vivo
[15] = Bioavailability in rat; assay type: ADME, organism-based; details: in vivo
[16] = Ratio of drug level in brain to blood in rat; assay type: ADME, tissue-based; details: read-out: BBR
[17] = Fraction unbound in rat brain; assay type: ADME, tissue-based; details: brain
[18] = biological target: T3, Sodium-dependent serotonin transporter; experiment: Inhibition of [3H]serotonin reuptake at human SERT expressed in LLCPK cells by scintillation proximity assay; assay type: cell-based
Summary of the method: (§5)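 Uptake-SPA on stably transfected LLCPK cells in HEPES buffer, pH 7.4. SERT: 25000 cells/well, 1.5 mg/mL beads, 35 nM [3H]serotonin. NET: 50000 cells/well, 1.5 mg/mL beads, 45 nM [3H]noradrenalin. DAT: 75000 cells/well, 2 mg/mL beads, 75 nM [3H]dopamine. Concentrations are those of the substrate addition. 1 h at room temperature; 4-parameter fit.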

[19] = biological target: T2, Sodium-dependent noradrenaline transporter; experiment: Inhibition of [3H]noradrenalin reuptake at human NET expressed in LLCPK cells by scintillation proximity assay; assay type: cell-based; summary of the method: as §5
[20] = biological target: T1, Sodium-dependent dopamine transporter; experiment: Inhibition of [3H]dopamine reuptake at human DAT expressed in LLCPK cells by scintillation proximity assay; assay type: cell-based; summary of the method: as §5
[21] = biological target: Alpha-1A adrenergic receptor (Homo sapiens, UniProt P35348); experiment: Inhibition of adrenergic alpha1A receptor
Alpha-1A adrenergic receptor, sequence (P35348 whole entry): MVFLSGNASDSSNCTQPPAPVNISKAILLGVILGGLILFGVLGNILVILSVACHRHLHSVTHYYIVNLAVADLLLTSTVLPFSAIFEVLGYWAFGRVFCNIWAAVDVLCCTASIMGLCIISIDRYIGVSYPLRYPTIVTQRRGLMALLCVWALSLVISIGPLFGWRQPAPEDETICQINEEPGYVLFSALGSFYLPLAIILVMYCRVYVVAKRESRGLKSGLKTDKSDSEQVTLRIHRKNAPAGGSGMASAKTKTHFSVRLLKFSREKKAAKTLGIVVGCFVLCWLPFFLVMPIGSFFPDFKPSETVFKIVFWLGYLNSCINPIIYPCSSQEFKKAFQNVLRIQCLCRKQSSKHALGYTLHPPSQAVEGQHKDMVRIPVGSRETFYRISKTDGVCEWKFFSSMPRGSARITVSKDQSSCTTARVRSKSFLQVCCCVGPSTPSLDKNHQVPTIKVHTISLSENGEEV

[22] = biological target: 5-hydroxytryptamine receptor 2A (Homo sapiens, UniProt P28223); experiment: Inhibition of 5HT2A receptor
[23] = biological target: Histamine H1 receptor (Homo sapiens, UniProt P35367); experiment: Inhibition of histamine H1 receptor
[24] = biological target: Muscarinic acetylcholine receptor M1 (Homo sapiens, UniProt P11229); experiment: Inhibition of muscarinic M1 receptor
Muscarinic acetylcholine receptor M1, sequence (P11229 whole entry): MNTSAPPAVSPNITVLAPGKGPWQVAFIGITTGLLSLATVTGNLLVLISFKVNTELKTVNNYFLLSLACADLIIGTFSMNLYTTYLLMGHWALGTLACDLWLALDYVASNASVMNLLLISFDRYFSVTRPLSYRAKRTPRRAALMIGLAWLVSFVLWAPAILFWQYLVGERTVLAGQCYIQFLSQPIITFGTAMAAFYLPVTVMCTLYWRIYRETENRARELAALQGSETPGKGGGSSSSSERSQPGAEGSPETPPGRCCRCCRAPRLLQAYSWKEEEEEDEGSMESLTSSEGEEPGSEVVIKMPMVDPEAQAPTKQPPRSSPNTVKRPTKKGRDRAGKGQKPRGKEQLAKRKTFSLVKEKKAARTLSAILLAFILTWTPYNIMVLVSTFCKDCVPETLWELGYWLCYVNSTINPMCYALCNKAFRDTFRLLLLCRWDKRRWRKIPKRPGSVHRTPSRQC

[25] = biological target: Muscarinic acetylcholine receptor M2 (Homo sapiens, UniProt P08172); experiment: Inhibition of muscarinic M2 receptor
Muscarinic acetylcholine receptor M2, sequence (P08172 whole entry): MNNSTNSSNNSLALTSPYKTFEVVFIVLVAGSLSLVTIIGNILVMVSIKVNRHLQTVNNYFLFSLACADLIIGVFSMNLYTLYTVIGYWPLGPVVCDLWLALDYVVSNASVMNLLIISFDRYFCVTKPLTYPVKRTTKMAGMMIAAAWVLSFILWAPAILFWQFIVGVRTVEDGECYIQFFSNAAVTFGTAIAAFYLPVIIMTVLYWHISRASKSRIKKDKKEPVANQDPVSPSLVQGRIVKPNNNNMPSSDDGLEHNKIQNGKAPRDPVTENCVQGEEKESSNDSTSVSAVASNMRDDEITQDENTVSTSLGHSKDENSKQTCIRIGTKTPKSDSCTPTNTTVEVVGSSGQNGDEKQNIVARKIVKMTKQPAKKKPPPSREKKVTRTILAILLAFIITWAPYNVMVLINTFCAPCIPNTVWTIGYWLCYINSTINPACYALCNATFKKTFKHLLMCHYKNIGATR

[26] = biological target: Muscarinic acetylcholine receptor M3 (Homo sapiens, UniProt P20309); experiment: Inhibition of muscarinic M3 receptor
[27] = biological target: Muscarinic acetylcholine receptor M4 (Homo sapiens, UniProt P08173); experiment: Inhibition of muscarinic M4 receptor
[28] = biological target: Muscarinic acetylcholine receptor M5 (Homo sapiens, UniProt P08912); experiment: Inhibition of muscarinic M5 receptor
[29] = biological target: T5, Voltage-gated inwardly rectifying potassium channel KCNH2 (Homo sapiens, UniProt Q12809); experiment: Inhibition of human ERG assessed as blockade of channel current by electrophysiology assay
T5 sequence (Q12809 whole entry): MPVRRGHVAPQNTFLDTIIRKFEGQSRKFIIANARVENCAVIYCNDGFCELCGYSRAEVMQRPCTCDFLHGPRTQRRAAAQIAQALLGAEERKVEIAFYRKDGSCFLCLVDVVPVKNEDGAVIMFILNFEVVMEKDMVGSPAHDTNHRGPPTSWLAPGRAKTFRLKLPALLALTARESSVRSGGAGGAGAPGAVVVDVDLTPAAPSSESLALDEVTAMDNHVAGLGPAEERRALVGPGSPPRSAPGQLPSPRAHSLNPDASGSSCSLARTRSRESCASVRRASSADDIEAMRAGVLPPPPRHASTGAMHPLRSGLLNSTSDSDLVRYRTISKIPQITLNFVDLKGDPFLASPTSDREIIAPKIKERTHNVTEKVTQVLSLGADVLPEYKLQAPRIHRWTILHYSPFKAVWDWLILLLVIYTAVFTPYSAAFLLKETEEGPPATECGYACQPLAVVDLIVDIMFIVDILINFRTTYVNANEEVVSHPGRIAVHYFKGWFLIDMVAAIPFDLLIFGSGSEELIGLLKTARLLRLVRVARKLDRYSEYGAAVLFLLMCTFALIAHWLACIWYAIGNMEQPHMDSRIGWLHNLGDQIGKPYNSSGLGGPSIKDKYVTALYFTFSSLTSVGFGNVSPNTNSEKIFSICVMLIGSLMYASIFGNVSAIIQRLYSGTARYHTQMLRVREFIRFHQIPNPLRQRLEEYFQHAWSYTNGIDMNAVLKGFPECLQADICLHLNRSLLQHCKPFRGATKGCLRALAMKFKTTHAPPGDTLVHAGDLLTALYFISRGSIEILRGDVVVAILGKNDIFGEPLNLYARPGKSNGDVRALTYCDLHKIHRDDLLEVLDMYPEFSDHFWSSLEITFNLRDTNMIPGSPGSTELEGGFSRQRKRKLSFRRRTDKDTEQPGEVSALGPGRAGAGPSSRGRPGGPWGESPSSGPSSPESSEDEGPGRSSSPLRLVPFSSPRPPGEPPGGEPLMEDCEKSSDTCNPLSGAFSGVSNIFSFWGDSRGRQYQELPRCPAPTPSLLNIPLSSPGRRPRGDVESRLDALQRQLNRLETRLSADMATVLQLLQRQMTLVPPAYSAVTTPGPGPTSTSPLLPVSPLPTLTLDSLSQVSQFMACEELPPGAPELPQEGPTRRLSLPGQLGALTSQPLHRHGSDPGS

[30] = biological target: T5, Voltage-gated inwardly rectifying potassium channel KCNH2; experiment: Displacement of [3H][…] from human ERG by scintillation proximity assay
Summary of the method: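 SPA-format [³H]dofetilide binding to hERG, with bound signal read on a plate imager. The value is reported as a binding pKi.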

[31] = biological target: Transporter (Rattus norvegicus, UniProt Q63380); experiment: Displacement of [N-methyl-3H]nisoxetine from rat hippocampus NET by filtration binding assay; assay type: tissue-based; summary of the method: as §2
[32] = biological target: Sodium-dependent dopamine transporter (Rattus norvegicus, UniProt P23977); experiment: Displacement of [N-methyl-3H]WIN-35428 from rat striatum DAT by filtration binding assay; summary of the method: as §2
[33] = biological target: Sodium-dependent serotonin transporter (Mus musculus, UniProt Q60857); experiment: Displacement of [3H]citalopram from mouse cortex SERT by filtration binding assay; summary of the method: as §2
Sodium-dependent serotonin transporter (Mus musculus, UniProt Q60857), sequence (Q60857 whole entry): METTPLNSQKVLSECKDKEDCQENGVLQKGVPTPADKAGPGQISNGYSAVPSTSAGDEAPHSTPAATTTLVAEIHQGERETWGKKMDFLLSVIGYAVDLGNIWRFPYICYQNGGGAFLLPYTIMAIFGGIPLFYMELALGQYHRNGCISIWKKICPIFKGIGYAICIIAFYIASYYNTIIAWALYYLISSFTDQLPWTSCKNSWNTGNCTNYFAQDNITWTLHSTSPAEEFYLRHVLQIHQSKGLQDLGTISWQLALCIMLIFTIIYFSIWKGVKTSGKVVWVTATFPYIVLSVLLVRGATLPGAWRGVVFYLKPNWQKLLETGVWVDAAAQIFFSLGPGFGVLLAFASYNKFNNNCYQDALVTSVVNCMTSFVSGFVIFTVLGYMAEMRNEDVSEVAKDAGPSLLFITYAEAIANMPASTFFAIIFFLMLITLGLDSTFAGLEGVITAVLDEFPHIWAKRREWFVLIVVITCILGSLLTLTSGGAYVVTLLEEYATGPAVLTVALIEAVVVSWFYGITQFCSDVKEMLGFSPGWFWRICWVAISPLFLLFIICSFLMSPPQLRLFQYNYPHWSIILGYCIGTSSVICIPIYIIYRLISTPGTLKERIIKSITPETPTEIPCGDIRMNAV

SMILES: CCOC[C@H]1[C@@H]2CNC[C@@]21c1ccc(Cl)c(Cl)c1
- Ki [1]: 7.94 nM
- Ki [2]: 0.501 nM
- Ki [3]: 0.158 nM
- Ki [4]: 0.676 nM
- IC50 [5]: > 9000 nM
- IC50 [6]: > 9000 nM
- IC50 [7]: > 9000 nM
- IC50 [8]: 4000 nM
- IC50 [9]: > 9000 nM
- CL [10]: 1.2 mL/min/g
- CL [11]: 1.3 mL/min/g
- clearance [12]: 18 mL/min/kg
- half-life [13]: 1.2 h
- Vd [14]: 1.4 L/kg
- bioavailability [15]: 61%
- Kp [16]: 4.6
- fraction unbound [17]: 0.014
- IC50 [18]: 1.26 nM
- IC50 [19]: 0.158 nM
- IC50 [20]: 5.01 nM
- Ki [21]: 200 nM
- Ki [22]: 158 nM
- Ki [23]: 1000 nM
- Ki [24]: 158 nM
- Ki [25]: 200 nM
- Ki [26]: 63.1 nM
- Ki [27]: 251 nM
- Ki [28]: 100 nM
- IC50 [29]: 4200 nM
- Ki [30]: 12600 nM
- Ki [31]: 0.135 nM
- Ki [32]: 13.5 nM
- Ki [33]: 0.851 nM
